Apaf-1 act – activators of human Apaf-1 apoptosome; Apaf-1 apoptosome caspase-3 activation, DEVD-Rh110 fluorescence; active compounds read low; activity change, negative = activation, % at 20 µM; 330,000 tested, 0.31% active; AID 489031;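 active = activity change at or below -40% at 20 µM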
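Schedule: 30 min preincubation, 50 min reaction, room temperature / System: biochemical Apaf-1 apoptosome reconstitution / Medium: 20 mM HEPES pH 7.5 with CHAPS, BSA / Evaluation: Caspase-3 cleavage activity downstream of Apaf-1 activation / Detection: Caspase-3-released Rh110 fluorescence, 540 nm emission, 480 nm excitation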
Rh110 interf act – counter-screen for Apaf-1 activators: fluorescence interference; shares compounds with Apaf-1 act; fluorescence interference (activity change), % at 20 µM, hits read low; 980 tested, under 10 active; Rh110 fluorescence interference, quenched caspase reaction, Ex480/Em540; AID 504616;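 active = mean activity change at or below -40% when tested at 20 µM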
Apaf-1 act conf2 – Apaf-1 (human) activation, single-dose confirmed. shares compounds with Apaf-1 act. reconstituted apoptosome caspase-3 activity, DEVD-Rh110 fluorescence; active compounds read low. activity change, negative = activation, % at 20 µM. 980 tested, 5% active;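 active = mean activity change at or below -40%, meaning activation of 40% or more, at 20 µM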
The depositor's hits bear a star; . = no result given. These entries were drawn from the full list.

SMILES	Apaf-1 act	Rh110 interf act	Apaf-1 act conf2
O=C(CN1CCN(Cc2ccccc2)CC1)Nc1cccc(S(=O)(=O)N2CCCCCC2)c1	-173.5*	10.5	14.7
COc1ccc(O[C@H]2C=C[C@@H](c3ccccc3)O[C@@H]2CO/N=C(\C)CCN2CCc3nc(-c4ccccc4)c(-c4ccccc4)cc3C2)cc1	47.5	.	.
c1csc(Cc2nn3c(-c4ccncc4)nnc3s2)c1	77.5	.	.
O=C(CSc1ccccn1)N1CCN(c2ccccc2)CC1	-49.0*	-9.6	6.2
COc1ccccc1C(=O)Nc1ccc(Oc2nnc(-c3ccc(C)cc3)c3ccccc23)cc1	40.1	.	.
N#C/C(=C/c1cn(-c2ccccc2)nc1-c1cccc(OCc2ccc(F)cc2)c1)C(=O)NCCCn1ccnc1	43.9	.	.
COC(=O)c1ccccc1N/C=C1\CCc2c(c(C)nn2-c2ccccn2)C1=O	69.3	.	.
Cc1ccc(-n2ccnc2SCC(=O)O)c(C)c1	-478.4*	-2.6	12.9
C=CC[C@@H](Cc1ccc(F)cc1)C(=O)OC[C@@H]1CCCN1C(=O)[C@@H](CC=C)CC(=O)N[C@@H](CO)Cc1ccccc1	40.4	.	.
CCN(c1ccccc1)S(=O)(=O)c1ccc(Cl)c(NC(=O)COC(=O)c2cc(O)c3ccccc3c2O)c1	47.6	.	.
O=C(N/N=C/c1ccccn1)c1cccc(S(=O)(=O)N2CCCC2)c1	-587.4*	1.5	7.8
CCOC(=O)CC1C(=O)NCCN1C(=O)c1sc2ccccc2c1Cl (stereo unspecified)	-259.9*	-1.8	11.9
COc1ccc(-n2nc(C(=O)NCC(=O)NC3CCCC(C)C3C)c3ccccc3c2=O)cc1 (stereo unspecified)	51.2	.	.
COc1cccc(N2C(=O)CC(Nc3ccc(N4CCOCC4)cc3)C2=O)c1 (stereo unspecified)	-393.1*	0.6	15.7
COc1cccc(NC(=O)C(Sc2nnc(Nc3ccccc3C)s2)c2ccccc2)c1 (stereo unspecified)	-275.8*	15.9	6.1
Cc1cc(C)cc(Oc2coc3cc(OC(=O)c4cccs4)ccc3c2=O)c1	-560.3*	9.8	11.8
COc1ccc(-c2oc3ncnc(NCCN4CCOCC4)c3c2-c2ccc(OC)cc2)cc1	42.1	.	.
CC[C@@H](C)[C@@H]1CN([C@@H](CN2CCC[C@H]2CN2C(N)=NC[C@H]2C(C)C)C(C)C)C(=N)N1CCc1ccc(Cl)c(Cl)c1	51.0	.	.
COc1ccc2cc(C(c3nnnn3C3CCCC3)N3CCc4ccccc4C3)c(=O)[nH]c2c1 (stereo unspecified)	72.1	.	.
CC(C)C[C@@H]1CN=C(N)N1C[C@@H]1CCCN1C[C@@H](C(C)C)N1C[C@@H](Cc2ccccc2)N(CCc2ccc(Cl)c(Cl)c2)C1=N	63.4	.	.
CCN1/C(=C/c2ccc3cc(C)ccc3[n+]2CC)Sc2ccc3sccc3c21	62.2	.	.
Cc1cccc(NC(=O)CCN2CCC(C)CC2)c1	-54.1*	2.3	0.7
Oc1cccc(C=NCc2ccccc2)c1O	81.8	.	.
O=[N+]([O-])c1ccc(O)c(C=Nc2cccc3ccccc23)c1	87.5	.	.
COc1ccc(C(=O)/C=C/Nc2cc(C)ccn2)cc1	-165.0*	-2.6	16.2
SMILES	Apaf-1 act	Rh110 interf act	Apaf-1 act conf2
O/N=C(\c1ccccn1)C1CC1c1ccccc1 (stereo unspecified)	-63.3*	15.7	14.6
O=C(NC(=S)Nn1cnc2c(cnn2-c2ccccc2)c1=O)c1ccc(Oc2ccccc2)cc1	40.7	.	.
CC1=NN(c2ccc(S(=O)(=O)O)cc2C)C(=O)C1	50.5	.	.
COc1ccc2c(c1)Cc1sc(NC(=O)c3cccnc3)nc1-2	88.6	.	.
COc1ccc2ccccc2c1C1CC(=O)N2CN(Cc3ccco3)CSC2=C1C#N (stereo unspecified)	51.7	.	.
C=CCN1C=C2C(=O)C(C)(OC(=O)CCC(=O)OC)C(=O)C=C2C=C1C1CC1 (stereo unspecified)	43.0	.	.
Cn1c(CN2CCCC2)nc2cc(NC(=O)COc3ccccc3)ccc21	53.4	.	.
Cc1nn(-c2ccccc2)c(N2CCCC2)c1/C=C1\N=C(c2ccc(OC(C)C)cc2)OC1=O	51.7	.	.
O=C1C(Cl)=C(NCCN2CCCCC2)C(=O)c2ccccc21	67.8	.	.
COc1ccc(-c2cc(=O)oc3cc(OCC(=O)Nc4ccc(CCO)cc4)ccc23)cc1	-54.6*	0.0	-20.1
CN1CCN(c2nc(-c3ccc(C(C)(C)C)cc3)nc3ccccc23)CC1	43.1	.	.
CC1=NN(c2ccc(C(=O)O)cc2)C(=O)/C1=C\c1ccc(OC(=O)c2cccs2)cc1	75.3	.	.
Nc1scc2c(C(=O)N/N=C/c3ccc(Cl)cc3)nn(-c3ccccc3)c(=O)c12	42.4	.	.
Cc1ccc(-c2cc(C(=O)NCCCN3CCOCC3)c3ccc(Cl)c(C)c3n2)cc1	55.5	.	.
O=C(NCCCN1CCCCCC1)c1cc2c(=O)oc3ccccc3c2s1	40.5	.	.
COCc1c(C(=O)OCC(=O)NCCN2C(=O)CSC2=O)oc2ccccc12	-67.3*	-4.0	5.4
N/C(=N\OC(=O)c1ccc(Cl)cc1Cl)c1cccnc1	76.2	.	.
CCc1nc2ccc(C(=O)N3CCN(c4ccccc4)CC3)cc2nc1CC	-504.8*	4.1	12.3
COc1ccc(-c2cc(=O)n(-c3ccc([N+](=O)[O-])cc3)[nH]2)cc1	64.8	.	.
COc1ccc2c(c1)OC/C(=C/c1cccs1)C2=O	-94.0*	5.0	11.7
Oc1c(Br)cc(/C=N/NC(=S)NCc2ccco2)cc1Br	-328.7*	-0.3	14.3
CCOC(=O)N=Nc1c2ccccc2c2nc3no[nH]c3nc12	88.4	.	.
COCc1ccc(C(=O)N2CCCC(Nc3ccc(C(C)C)cc3)C2)o1 (stereo unspecified)	-107.3*	-3.5	10.1
O=C1N/C(=C\c2ccc(O)cc2)C(=O)c2ccccc21	97.0	.	.
C[n+]1cccc2c(Br)ccc([O-])c21	98.2	.	.
SMILES	Apaf-1 act	Rh110 interf act	Apaf-1 act conf2
O=C1C2=C(c3ccccc31)[N+](=O)C1CCCCC1N2[O-] (stereo unspecified)	54.5	.	.
C(=Nc1cccc2c(N=Cc3ccco3)cccc12)c1ccco1	92.5	.	.
C#CCOCCOCCOCCNc1nc(N2CCN(C(=O)CCCCCCCCCCNC(=O)[C@H](CCCCN)n3cc(C)nn3)CC2)nc(N2CCN(C(=O)CCCCCCCCCCNC(=O)[C@H](CCCCN)n3cc(CCCC(=O)O)nn3)CC2)n1	62.7	.	.
COc1ccc(NC(=S)Nc2ccccn2)c(OC)c1	-48.0*	-0.2	17.0
CC1CCCCC1NC(=O)Cn1nnc2ccccc2c1=O (stereo unspecified)	-197.9*	8.2	23.6
CN1CCN(c2cc3c(c4c2[nH]c2ccccc24)C(=O)CC(C)(C)C3)CC1	50.4	.	.
Cc1c(C(=O)N(C)CCOc2ccccc2)oc2c(Cl)cccc12	44.6	.	.
NC(=O)c1ccc(N=C2C(=O)Nc3ccc([N+](=O)[O-])cc32)cc1	55.8	.	.
CCC(C)NC(=O)C1CCN(S(=O)(=O)c2cccc3cccnc23)CC1 (stereo unspecified)	-456.3*	-6.5	8.7
CN(CCO)C(=O)c1c(NC(=O)c2ccccc2)sc2c1CCCC2	-362.3*	12.3	17.6
